IC50 data for three compounds are collected here from BindingDB's records for doi:10.1021/jm300345z (University of Copenhagen, 2012).

Assay [1] deals with Excitatory amino acid transporter 2 (Homo sapiens, UniProt P43004). The experiment in a line: Inhibition of human EAAT2 expressed in HEK293 cells assessed as inhibition of 3[H]-D-Aspartate uptake after 6 mins by scintillation counting method. An outline of the steps: (§1)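 HEK293 cell lines expressing EAAT1, EAAT2 or EAAT3 were cultured and assayed for [³H]-D-aspartate uptake, following an earlier published protocol. Inhibition is reported as IC50 in μM, with pIC50 ± SEM.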
Sequence of Excitatory amino acid transporter 2 (P43004 whole entry): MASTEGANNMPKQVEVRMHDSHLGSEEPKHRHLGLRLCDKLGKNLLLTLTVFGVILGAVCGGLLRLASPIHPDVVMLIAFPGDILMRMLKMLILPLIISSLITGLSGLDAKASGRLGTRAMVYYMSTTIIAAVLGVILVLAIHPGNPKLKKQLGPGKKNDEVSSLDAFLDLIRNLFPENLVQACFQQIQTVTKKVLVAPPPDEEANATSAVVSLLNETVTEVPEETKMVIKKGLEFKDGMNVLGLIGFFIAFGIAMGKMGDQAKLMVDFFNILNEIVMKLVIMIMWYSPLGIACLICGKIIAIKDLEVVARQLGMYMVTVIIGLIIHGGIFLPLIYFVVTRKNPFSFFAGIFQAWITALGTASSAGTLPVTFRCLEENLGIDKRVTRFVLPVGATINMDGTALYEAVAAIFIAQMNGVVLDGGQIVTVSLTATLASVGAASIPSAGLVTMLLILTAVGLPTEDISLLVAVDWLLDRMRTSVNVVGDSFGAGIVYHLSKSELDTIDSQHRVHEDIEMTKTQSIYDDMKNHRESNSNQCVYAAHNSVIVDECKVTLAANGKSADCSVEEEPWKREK

Assay [2] addresses T1, Excitatory amino acid transporter 3 (Homo sapiens, UniProt P43005).
T1 sequence (P43005 whole entry): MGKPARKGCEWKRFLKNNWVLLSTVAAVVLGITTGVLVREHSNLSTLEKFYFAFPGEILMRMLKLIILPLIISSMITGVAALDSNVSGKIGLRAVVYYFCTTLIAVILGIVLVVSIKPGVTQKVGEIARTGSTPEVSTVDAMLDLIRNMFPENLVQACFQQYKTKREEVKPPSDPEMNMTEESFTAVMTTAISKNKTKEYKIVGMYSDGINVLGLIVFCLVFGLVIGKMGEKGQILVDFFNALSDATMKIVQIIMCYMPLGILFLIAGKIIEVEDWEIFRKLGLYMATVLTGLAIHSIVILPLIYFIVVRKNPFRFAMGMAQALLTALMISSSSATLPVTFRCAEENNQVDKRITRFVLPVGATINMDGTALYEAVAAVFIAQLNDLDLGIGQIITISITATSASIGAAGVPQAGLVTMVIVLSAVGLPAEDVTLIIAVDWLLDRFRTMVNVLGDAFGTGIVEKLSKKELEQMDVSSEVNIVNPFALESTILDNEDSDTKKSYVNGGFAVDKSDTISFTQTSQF
In words: Inhibition of human EAAT3 expressed in HEK293 cells assessed as inhibition of 3[H]-D-Aspartate uptake after 6 mins by scintillation counting method. An outline of the steps: as §1

Assay [3] has as its target Excitatory amino acid transporter 1 (Homo sapiens, UniProt P43003). The experiment in a line: Inhibition of human EAAT1 expressed in HEK293 cells assessed as inhibition of 3[H]-D-Aspartate uptake after 6 mins by scintillation counting method. An outline of the steps:
as §1

Sequence of Excitatory amino acid transporter 1 (P43003 whole entry): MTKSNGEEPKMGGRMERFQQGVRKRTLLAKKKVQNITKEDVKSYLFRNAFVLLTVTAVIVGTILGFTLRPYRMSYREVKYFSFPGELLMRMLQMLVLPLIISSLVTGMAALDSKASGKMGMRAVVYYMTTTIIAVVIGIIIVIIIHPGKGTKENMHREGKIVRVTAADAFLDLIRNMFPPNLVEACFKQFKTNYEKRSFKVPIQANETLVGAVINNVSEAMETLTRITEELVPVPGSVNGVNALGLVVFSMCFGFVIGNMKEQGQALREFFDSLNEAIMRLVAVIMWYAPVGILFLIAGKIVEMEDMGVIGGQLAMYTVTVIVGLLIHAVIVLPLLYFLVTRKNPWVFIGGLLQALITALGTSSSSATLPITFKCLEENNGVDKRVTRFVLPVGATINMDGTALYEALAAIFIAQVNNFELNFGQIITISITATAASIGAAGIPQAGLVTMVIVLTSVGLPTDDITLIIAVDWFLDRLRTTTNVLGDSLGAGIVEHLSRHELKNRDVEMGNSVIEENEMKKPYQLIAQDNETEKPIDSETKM

In the case of `N#CC1C(=N)OC2=C(C(=O)CN(c3ccccc3)C2)C1c1ccccc1` (configuration not stated), the IC50 in assay [1], in assay [2] and in assay [3] was over 100 µM throughout.

`CC1(C)C2=C(CC(c3ccccc3)CC2=O)OC(=N)C1C#N` (configuration not stated): the IC50 in assay [3] is over 300 µM.

As for `N#CC1C(=N)OC2=C(C(=O)CN(C(=O)c3ccccc3)C2)C1c1ccccc1` (configuration not stated), the IC50 in assay [1], in assay [2] and in assay [3] was over 100 µM throughout.

One may read the IC50 as the concentration that inhibits the measured activity by half.
